According to ChEMBL document CHEMBL1275329, “Fruitful adrenergic α(2C)-agonism/α(2A)-antagonism combination to prevent and contrast morphine tolerance and dependence” (J Med Chem, 2010):
Activity calls are given as the source filed them. The calls are words filed in the database; no cut-off is given here.

Key:
[1] = target: T1, Alpha-2A adrenergic receptor (Homo sapiens) (UniProt P08913); assay: Antagonist activity at human alpha2A adrenoceptor expressed in CHO cells assessed as effect on agonist-induced extracellular acidification by microphysiometry; type: functional, cell-based
T1 sequence (whole entry): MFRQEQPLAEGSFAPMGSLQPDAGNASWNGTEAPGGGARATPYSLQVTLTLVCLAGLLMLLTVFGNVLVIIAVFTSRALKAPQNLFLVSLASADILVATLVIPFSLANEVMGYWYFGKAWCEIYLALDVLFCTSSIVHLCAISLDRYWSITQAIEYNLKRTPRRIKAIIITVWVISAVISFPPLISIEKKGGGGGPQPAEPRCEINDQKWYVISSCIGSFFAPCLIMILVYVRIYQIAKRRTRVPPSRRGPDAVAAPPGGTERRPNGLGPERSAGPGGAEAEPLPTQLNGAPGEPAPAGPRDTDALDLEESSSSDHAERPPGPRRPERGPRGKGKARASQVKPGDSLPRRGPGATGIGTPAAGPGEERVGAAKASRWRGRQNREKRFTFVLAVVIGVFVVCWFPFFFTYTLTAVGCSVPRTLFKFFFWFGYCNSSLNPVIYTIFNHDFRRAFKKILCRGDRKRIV
Outline: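 CHO cells stably expressing one human α2-AR subtype were run on the Cytosensor microphysiometer with bicarbonate-free DMEM perfusion. […] Kb = M/(concentration ratio − 1), where the ratio is EC50 with antagonist over EC50 without. Reported as pKb, mean ± SEM of 3–6 experiments.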

[2] = target: T2, Alpha-2C adrenergic receptor (Homo sapiens) (UniProt P18825); assay: Agonist activity at human Alpha-2C adrenoceptor expressed in CHO cells assessed as induction of extracellular acidification by microphysiometry relative to (-)noradrenaline; type: functional, cell-based
T2 sequence (whole entry): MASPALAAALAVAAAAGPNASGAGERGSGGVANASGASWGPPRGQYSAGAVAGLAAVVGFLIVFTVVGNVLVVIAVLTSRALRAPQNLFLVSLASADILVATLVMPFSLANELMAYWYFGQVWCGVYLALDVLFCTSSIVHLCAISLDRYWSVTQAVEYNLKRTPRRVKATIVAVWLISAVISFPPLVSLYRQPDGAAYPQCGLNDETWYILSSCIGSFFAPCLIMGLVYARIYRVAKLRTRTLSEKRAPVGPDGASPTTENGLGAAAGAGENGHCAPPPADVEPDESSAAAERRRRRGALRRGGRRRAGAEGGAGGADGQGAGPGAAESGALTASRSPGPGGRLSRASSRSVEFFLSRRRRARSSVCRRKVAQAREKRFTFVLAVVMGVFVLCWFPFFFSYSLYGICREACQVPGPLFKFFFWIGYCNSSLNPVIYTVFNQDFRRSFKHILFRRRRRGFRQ
Outline: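 Cytosensor microphysiometry on CHO cells stably expressing one human α2-AR subtype, seeded at 3 × 10⁵ cells/cup and grown 24 h at 37 °C. Cells were perfused with bicarbonate-free DMEM and exposed to agonist for 4 min, with 30 min washes between exposures. The read-out is the change in acidification rate: peak after agonist minus the mean of three prior readings. […] Mean ± SEM, 3–6 experiments.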

Mus musculus [3] = assay: Reduction in morphine tolerance acquisition in CD1 mouse assessed as morphine analgesic effect incidence at 0.05 mg/kg, ip administered as single dose 15 mins before last morphine dosing on test day post morphine challenge by radiant heat tail flick test; type: functional; set-up: scale not given: the % may be the effect or the level left; conditions: route intraperitoneal
Outline: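 Tolerance was induced in male CD-1 mice with morphine 10 mg/kg sc twice daily at 12 h intervals for 5 days. On day 5, test agent 0.05 mg/kg ip was given once, 15 min before the last morphine injection. Tail-flick antinociception was read 30 min after that injection and expressed as %MPE, with day 1 vs day 5 compared.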

Mus musculus [4] = assay: Reduction in morphine tolerance acquisition in CD1 mouse assessed as morphine analgesic effect incidence at 0.05 mg/kg, ip bid administered 15 mins before last morphine dosing by radiant heat tail flick test; type: functional, organism-based; set-up: dose 0.05 mg/kg
Mus musculus [5] = assay: Reduction in morphine dependence expression in CD1 mouse assessed as decrease in expression of naloxone-precipitated withdrawal syndrome at 0.05 mg/kg, ip bid administered 15 mins before last morphine dosing […]; type: functional, organism-based; set-up: dose 0.05 mg/kg
Outline: (§1)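 In male CD-1 mice, morphine 10 mg/kg sc was given twice daily at 12 h intervals for 6 days, with test agent 0.05 mg/kg ip 15 min before each morphine dose. Jumping was counted, and somatic signs were scored as the sum of rearing, forepaw tremor and teeth chatter. Blind observers; mean ± SEM.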

Mus musculus [6] = assay: Reduction in morphine dependence expression in CD1 mouse assessed as decrease in somatic signs at 0.05 mg/kg, ip bid administered 15 mins before last morphine dosing […]; type: functional; set-up: scale not given: the % may be the effect or the level left; conditions: route intraperitoneal; outline: as §1
Mus musculus [7] = assay: Reduction in morphine dependence expression in CD1 mouse assessed as decrease in frequency of jumping at 0.05 mg/kg, ip bid administered 15 mins before last morphine dosing […]; type: functional; set-up: scale not given: the % may be the effect or the level left; conditions: route intraperitoneal; outline: as §1
[8] = target: T3, Alpha-2B adrenergic receptor (Homo sapiens) (UniProt P18089); conditions: CHO
T3 sequence (whole entry): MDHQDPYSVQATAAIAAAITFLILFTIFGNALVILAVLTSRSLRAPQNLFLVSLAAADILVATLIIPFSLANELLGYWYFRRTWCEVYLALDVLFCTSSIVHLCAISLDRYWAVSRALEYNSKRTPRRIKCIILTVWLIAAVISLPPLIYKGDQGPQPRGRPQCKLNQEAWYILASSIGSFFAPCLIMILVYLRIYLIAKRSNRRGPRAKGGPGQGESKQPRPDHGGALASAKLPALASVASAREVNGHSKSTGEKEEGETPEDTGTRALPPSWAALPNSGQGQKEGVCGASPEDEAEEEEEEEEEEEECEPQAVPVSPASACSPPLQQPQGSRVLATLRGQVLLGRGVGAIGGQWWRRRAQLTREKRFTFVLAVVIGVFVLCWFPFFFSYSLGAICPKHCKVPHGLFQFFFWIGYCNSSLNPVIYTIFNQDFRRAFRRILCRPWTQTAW

## C=CCc1ccccc1OC(C)C1=NCCN1 (racemic) [ALLYPHENYLINE]
[1]
  pKb: 7.4
[2]
  Intrinsic activity: 0.9
Mus musculus [3]
  Activity: 22%
Mus musculus [4]
  Activity: Active
Mus musculus [5]
  Activity: Active
Mus musculus [6]
  Activity: 40%
Mus musculus [7]
  Activity: 80%
[8]
  pEC50: inactive
